# Reference: PubChem BioAssay AID1656 (Sanford-Burnham Center for Chemical Genomics, 2009)
# Screen size: about 240,000 compounds; about 950 (0.4%) were called active.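 How the source made its calls: active means lipid droplet intensity inhibited by at least 50%, with more than 500 cells counted; inconclusive means wells with under 300 cells, treated as cytotoxic; inactive means the rest.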 Only a selection was taken, and actives are over-represented in it overall.
# Test: inhibitors of hepatocyte lipid droplet formation, primary screen, imaging, high-throughput imaging, BODIPY stain (AID 1656);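 on cell count: cells counted across two imaged fields per well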
# Details: AML12 mouse hepatocytes, oleate lipid droplets, at 6.5 µM; cell count: measured here: cell count, cytotoxicity flag; inhibition: stronger effect = higher value
# In short: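 Assay system: AML12 hepatocytes (mouse); Probe or stimulus: oleic acid at 100 µM to induce lipid droplet formation; Dosing: compound at 6.5 µM only; Schedule: compound with oleate, overnight; Detection: fluorescence imaging, 20x objective, two fields per well; Measure: % inhibition of lipid droplet signal.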
Structure (SMILES),cell count [cells],inhibition
O=C(Nc1ccccc1C(=O)Nc1ccncc1)c1ccc([N+](=O)[O-])cc1,805,10.9% (inactive)
Cc1c(C(=O)N(Cc2ccccc2)Cc2cccnc2)cnn1-c1ccc(F)cc1,648,-6% (inactive)
CC(C)c1nc(SCC(=O)Nc2cccc(C(=O)O)c2)c2c3c(sc2n1)CCCC3,835,-26% (inactive)
CCOc1ccc(CCNC(=O)C(CC)n2nc(C)n3c(cc4sccc43)c2=O)cc1OCC (stereo not given),786,85.5% (active)
CCC1=C(C(=O)OC)C(c2cc(OC)ccc2OC)C(C#N)=C(N)O1 (stereo not given),697,-12.3% (inactive)
N#C/C(=C/c1ccc(N2CCOCC2)o1)C(=O)N1CCOCC1,636,-9.6% (inactive)
COCCc1nn2c(=O)cc(COC(=O)c3cc(OC)c(OC)c(OC)c3)nc2s1,701,7.1% (inactive)
N#C/C(=C\C1=C(N2CCOCC2)C(=C\c2ccccc2)/CC1)C(=O)Nc1ccccc1F,430,56.4% (active)
Cn1nccc1C(=O)NC1CCCc2c1cnn2-c1ccccc1F (stereo not given),545,-55.5% (inactive)
COc1cccc(CNC(=O)Cn2c(=O)oc3cc(S(=O)(=O)N4CCCCC4)ccc32)c1,692,25.1% (inactive)
Cc1cc(Nc2ccc(N3CCOCC3)cc2)c2cccc(C)c2n1,761,11.3% (inactive)
COc1ccc(NC(=O)CN2C(=O)COc3ccc(S(=O)(=O)N4CCOCC4)cc32)c(OC)c1,694,-1.6% (inactive)
CCOc1ccc(NC(=O)CCCCCN2C(=O)[C@@H]3Cc4ccccc4CN3C2=O)cc1,676,11.7% (inactive)
CCCC(=O)Nc1nnc(-c2ccccc2)o1,702,4.2% (inactive)
CC1CCN(C(=S)NC(=O)c2ccccc2Br)CC1,661,-5.4% (inactive)
O=C(NCC(=O)N1CCN(c2ccccc2O)CC1)c1ccc2ccccc2c1,679,-1.6% (inactive)
Cc1ccc(N2C(=O)C(NC(=O)c3c(F)cccc3F)(C(F)(F)F)C3=C2CC(C)(C)CC3=O)cc1 (stereo not given),635,63.8% (active)
CCC(C(=O)NC1CCCCC1)N(C(=O)c1snc(C(N)=O)c1N)c1ccc(OC)cc1OC (stereo not given),820,-0.1% (inactive)
O=S(=O)(c1ccc(Br)cc1)c1nc(-c2ccccc2)oc1N1CCOCC1,610,-17.8% (inactive)
COc1cccc(/C=C(/CC(=O)Nc2ccc(N3CCOCC3)cc2)c2nc3ccccc3s2)c1,578,77.8% (active)
CCn1c(=S)sc2c(=O)n(CC(=O)Nc3cccc(Br)c3)c(C)nc21,740,8.5% (inactive)
CC(=O)N1c2ccc(S(=O)(=O)N3CCC(C(=O)N4CCN(c5ccccc5)CC4)CC3)cc2CC1C (stereo not given),669,-1.7% (inactive)
O=C(c1ccc(F)cc1)N1CCCC(C(=O)N2CCCCC2)C1 (stereo not given),708,-8.5% (inactive)
COc1ccc(C(=O)NC2CCCc3c2cnn3-c2cccc(C)c2C)c(OC)n1 (stereo not given),767,-1.4% (inactive)
COc1ccc(-c2csc(-c3cccs3)n2)cc1OC,713,8.5% (inactive)

Structure (SMILES),cell count [cells],inhibition
Cc1ccc2sc(N(CCN(C)C)C(=O)/C=C/c3cccs3)nc2c1C,660,4.4% (inactive)
CC1CCN(CCCNC(=O)CN2C(=O)CSc3ccc(S(=O)(=O)N4CCCCC4)cc32)CC1,719,8% (inactive)
CCCc1ccc(-c2csc(NC(=O)Cc3cccs3)n2)cc1,774,71% (active)
CCOCCCNc1nc(-c2ccccc2)nc2ccccc12,835,1.2% (inactive)
CCOCCCN(C)C1CCN(C(=O)c2oc3ccccc3c2NC(=O)COc2cccc(C)c2)CC1,640,-24.8% (inactive)
Cc1ccccc1OCC(=O)Nc1ccc(S(=O)(=O)N2CCOCC2)cc1,768,-7.1% (inactive)
CCOc1ccc(CCNC(=O)CSc2cc(=O)n(C)c3ccc(Cl)cc23)cc1OCC,659,93.9% (active)
Cc1ccc(NC(=O)c2cc(-c3ccccc3O)n[nH]2)cc1C,660,31.5% (inactive)
COc1ccc(CCNC(=O)C(=O)NCC2OCCN2S(=O)(=O)c2cccs2)cc1OC (stereo not given),689,-12.1% (inactive)
COc1cccc(N2CCN(c3ccc4nnc(CCC(=O)N5CCN(C)CC5)n4n3)CC2)c1,633,-28.1% (inactive)
COc1ccc(Cl)cc1NC(=O)CN(C)C(=O)CNC(=O)C12CC3CC(CC(C3)C1)C2,778,18.1% (inactive)
CN(CC1CCCN(CCc2cccc(C(F)(F)F)c2)C1)C(=O)c1ccc2nc[nH]c2c1 (stereo not given),744,-11.4% (inactive)
O=C(CSc1nc2nccnc2c(=O)n1Cc1cccs1)Nc1ccccc1F,782,2.9% (inactive)
COc1ccc(CN(CC(=O)NC2CCCC2)C(=O)CCC(=O)Nc2cc(C)on2)cc1,702,-31.7% (inactive)
COc1cccc(OCC(O)CNC(=O)c2oc3c(C)c(C)ccc3c2C)c1 (stereo not given),871,-0.2% (inactive)
Cc1c(C(=O)NCC(c2ccco2)N2CCCC2)oc2ccc(Cl)cc12 (stereo not given),736,2.8% (inactive)
COc1ccc(N(CC(=O)Nc2cc(OC)cc(OC)c2)S(=O)(=O)c2c(C)n[nH]c2C)cc1,704,-4% (inactive)
COc1cc(/C=N/NC(=O)c2ccoc2C)ccc1OCCN1CCCCC1,729,4.7% (inactive)
COc1cccc(Cn2cc(/C=N/NC(=O)c3cc(O)cc(O)c3)c3ccccc32)c1,740,-2.5% (inactive)
CC(C)(COC(=O)Nc1ccccc1)COC(=O)Nc1ccccc1,842,2% (inactive)
CCCCNC(=O)c1cn(CC)c2cc(N3CCN(C(=O)c4ccco4)CC3)c(F)cc2c1=O,705,-15.8% (inactive)
COc1ccc(C)cc1N(C(=O)Cn1nnc(-c2ccc(C)o2)n1)C(C(=O)NC1CCCC1)c1ccncc1 (stereo not given),749,-20.1% (inactive)
COc1ccccc1NC(=O)CCCc1c[nH]c2ccccc12,740,-19.1% (inactive)
Cc1nn(C(C)C(=O)NCCC2=CCCCC2)c(=O)c2nn(-c3ccccc3)c(C)c12 (stereo not given),685,-3.8% (inactive)
Cc1cc(C(=O)Cn2cnc3cc([N+](=O)[O-])ccc3c2=O)c(C)n1CC1CCCO1 (stereo not given),680,-0.6% (inactive)
